Experimental data as given in ChEMBL document CHEMBL4028906, “Allosteric Inhibitors of SHP2 with Therapeutic Potential for Cancer Treatment” (J Med Chem, 2017).
Active and inactive are the calls of the source.

Legend:
[1] = target: T1, Tyrosine-protein phosphatase non-receptor type 11 (Homo sapiens) (UniProt Q06124); test: Allosteric inhibition of SHP2 in human NCI-H661 cells assessed as downregulation of ERK1/2 activation at 10 uM after 60 mins by Western blot analysis; assay type: cell-based
T1 sequence (whole entry): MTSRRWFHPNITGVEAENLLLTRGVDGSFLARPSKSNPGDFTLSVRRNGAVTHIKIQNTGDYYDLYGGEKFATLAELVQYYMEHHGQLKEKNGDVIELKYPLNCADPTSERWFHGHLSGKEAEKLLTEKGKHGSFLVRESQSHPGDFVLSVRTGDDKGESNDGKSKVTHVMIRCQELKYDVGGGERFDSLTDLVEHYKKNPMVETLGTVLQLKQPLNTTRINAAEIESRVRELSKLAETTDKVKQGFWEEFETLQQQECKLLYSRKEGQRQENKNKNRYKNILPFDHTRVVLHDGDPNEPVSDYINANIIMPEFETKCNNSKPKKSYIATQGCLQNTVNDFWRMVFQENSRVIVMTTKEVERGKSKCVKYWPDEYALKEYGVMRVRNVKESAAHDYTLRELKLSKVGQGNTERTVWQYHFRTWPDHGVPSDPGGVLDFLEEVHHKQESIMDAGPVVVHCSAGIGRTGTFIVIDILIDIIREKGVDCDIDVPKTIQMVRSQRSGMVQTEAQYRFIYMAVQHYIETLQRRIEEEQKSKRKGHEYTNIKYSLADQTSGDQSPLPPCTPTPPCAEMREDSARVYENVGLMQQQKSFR
How it was run: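 NCI-H661 cells given 10 µM inhibitor over a time course. Lysates immunoblotted for p-ERK1/2, ERK1/2, p-AKT and AKT. Repeated at least three times.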

KYSE-520 cell line = test: Antiproliferative activity against human KYSE520 cells at 3 to 6 uM after 2 days by CellTiter-Glo assay; assay type: functional, cell-based
How it was run: (§1)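 3000 cells/well in 96-well plates, grown overnight, then inhibitor at indicated concentrations for 2 days (48 h). Viability by CellTiter-Glo; mean±s.d., n=3.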

[2] = target: Tyrosine-protein phosphatase non-receptor type 2 (Homo sapiens, UniProt P17706); test: Inhibition of TC-PTP (unknown origin) expressed in Escherichia coli BL21(DE3) using DIFMUP as substrate preincubated for 20 mins followed by substrate addition measured after 20 mins by phosphatase assay
How it was run: (§2)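 Phosphatases purified from E. coli and run as for SHP2 E76A: 20 min room-temperature preincubation with compound in 0.1 M sodium acetate pH 5.0, then DIFMUP at each enzyme's Km, 20 min, fluorescence 358/455 nm. Eight 3-fold dilutions in duplicate; IC50 from at least three independent experiments.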

[3] = target: M-phase inducer phosphatase 1 (Homo sapiens, UniProt P30304); test: Inhibition of CDC25A (unknown origin) expressed in Escherichia coli BL21(DE3) using DIFMUP as substrate preincubated for 20 mins followed by substrate addition measured after 20 mins by phosphatase assay; how it was run: as §2
Homo sapiens = organism: Homo sapiens; test: Allosteric inhibition of SHP2 E76A mutant (unknown origin) assessed as reduction in SHP2-mediated YAP Y357 peptide dephosphorylation. preincubated for 15 mins before YAP pY357 peptide addition and measured after 15 mins post substrate addition
How it was run: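 Purified SHP2 E76A (1.5 nM) preincubated 15 min with 20 μM inhibitor in 20 mM Tris-HCl pH 7.4, 100 mM NaCl, 1 mM EDTA, 2 mM DTT. 100 μM YAP pY357 peptide added for 15 min. Enzyme removed on 30 kD filters; products dot-blotted and probed with p-YAP(Y357) antibody (1:1000) with ECL detection.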

[4] = target: T1, Tyrosine-protein phosphatase non-receptor type 11 (Homo sapiens); test: Allosteric inhibition of SHP2 in human SF268 cells assessed as downregulation of YAP-mediated CYR61 gene expression ay 10 to 20 uM after 2 hrs by qRT-PCR analysis; assay type: cell-based
How it was run: (§3)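 SF268 cells exposed to DMSO, 10 μM or 20 μM inhibitor for 2 h. RNA extracted, reverse-transcribed, and CTGF, CYR61, ANKRD1 and YAP mRNA quantified by qPCR; mean±s.d., n=3.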

[5] = Half life in nu/nu mouse at 10 mg/kg, po measured up to 24 hrs postdose by LC/MS/MS analysis; assay type: ADME, organism-based; settings: in vivo
How it was run: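 Female nu/nu nude mice dosed IV via tail vein at 5 mg/kg or orally at 10 mg/kg. Blood sampled at 0.083, 0.25, 0.5, 1, 2, 4, 8 and 24 h post-dose (orbital sinus, terminal cardiac puncture; EDTA-2K). Plasma separated at 4 °C, precipitated with acetonitrile containing internal standard, quantified by LC/MS/MS.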

NCI-H1838 = test: Antiproliferative activity against human NCI-H1838 cells at 3 to 6 uM after 2 days by CellTiter-Glo assay; assay type: functional, cell-based; how it was run: as §1
[6] = target: T1, Tyrosine-protein phosphatase non-receptor type 11 (Homo sapiens); test: Allosteric inhibition of SHP2 in human NCI-H1975 cells harboring EGFR T790M mutant assessed as downregulation of ERK1/2 phosphorylation at 10 uM after 2 hrs by DAPI-based fluorescence microscopic analysis; assay type: cell-based
How it was run: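 NCI-H1975 cells grown overnight on coverslips, then 10 μM inhibitor for 2 h. Fixed in 4% PFA, permeabilized with 0.4% Triton X-100, BSA-blocked. Phospho-ERK1/2 antibody applied overnight at 4 °C, fluorescent secondary 1 h at room temperature, DAPI mount, fluorescence microscopy. Repeated at least three times.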

NCI-H1975 = test: Antiproliferative activity against human NCI-H1975 cells assessed as reduction in colony formation at 2.5 to 10 uM after 2 weeks by soft agar assay; assay type: functional, cell-based
How it was run: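 NCI-H1975 cells at 10,000/well in 0.4% agarose over a 1% low-melt agarose base layer (6-well). Inhibitor at varying concentrations, replenished twice weekly. After 2 weeks, colonies stained with iodonitrotetrazolium chloride and counted; mean±s.d., n=3.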

[7] = target: T1, Tyrosine-protein phosphatase non-receptor type 11 (Homo sapiens); test: Allosteric inhibition of SHP2 in human A549 cells harboring KRAS mutant assessed as upregulation of YAP Y357 phosphorylation at 5 and 10 uM after 2 hrs by Western blot analysis; assay type: cell-based
MOLM-13 = test: Antiproliferative activity against human MOLM13 cells at 3 to 6 uM after 2 days by CellTiter-Glo assay; assay type: functional, cell-based; how it was run: as §1
MOLT-4 = test: Antiproliferative activity against human MOLT4 cells at 3 to 6 uM after 2 days by CellTiter-Glo assay; assay type: functional, cell-based; how it was run: as §1
[8] = target: T1, Tyrosine-protein phosphatase non-receptor type 11 (Homo sapiens); test: Allosteric inhibition of SHP2 in human SF268 cells assessed as downregulation of YAP-mediated CTGF gene expression ay 10 to 20 uM after 2 hrs by qRT-PCR analysis; assay type: cell-based; how it was run: as §3
MDA-MB-468 = test: Antiproliferative activity against human MDA-MB-468 cells at 3 to 6 uM after 2 days by CellTiter-Glo assay; assay type: functional, cell-based; how it was run: as §1
NCI-H661 = test: Antiproliferative activity against human NCI-H661 cells at 3 to 6 uM after 2 days by CellTiter-Glo assay; assay type: functional, cell-based; how it was run: as §1
SF-268 = test: Effect on YAP gene expression in human SF268 cells at 10 to 20 uM after 2 hrs by qRT-PCR analysis; assay type: functional, cell-based; how it was run: as §3

Chain of M-phase inducer phosphatase 1 (P30304 whole entry): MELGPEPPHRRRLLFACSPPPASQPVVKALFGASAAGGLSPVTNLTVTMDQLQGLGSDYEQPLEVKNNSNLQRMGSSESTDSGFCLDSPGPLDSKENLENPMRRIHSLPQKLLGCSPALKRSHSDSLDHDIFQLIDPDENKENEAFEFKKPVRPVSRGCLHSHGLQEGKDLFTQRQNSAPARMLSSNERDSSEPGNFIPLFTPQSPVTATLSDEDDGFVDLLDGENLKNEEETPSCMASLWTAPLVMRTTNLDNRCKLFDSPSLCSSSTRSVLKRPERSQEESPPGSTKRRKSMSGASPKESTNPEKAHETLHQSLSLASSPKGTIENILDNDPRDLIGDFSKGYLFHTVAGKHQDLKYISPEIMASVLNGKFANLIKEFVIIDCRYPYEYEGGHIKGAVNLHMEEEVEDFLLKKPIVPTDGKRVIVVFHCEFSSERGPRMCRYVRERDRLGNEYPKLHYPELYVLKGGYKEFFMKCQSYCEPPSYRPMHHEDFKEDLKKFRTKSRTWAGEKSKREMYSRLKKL
Chain of Tyrosine-protein phosphatase non-receptor type 2 (P17706 whole entry): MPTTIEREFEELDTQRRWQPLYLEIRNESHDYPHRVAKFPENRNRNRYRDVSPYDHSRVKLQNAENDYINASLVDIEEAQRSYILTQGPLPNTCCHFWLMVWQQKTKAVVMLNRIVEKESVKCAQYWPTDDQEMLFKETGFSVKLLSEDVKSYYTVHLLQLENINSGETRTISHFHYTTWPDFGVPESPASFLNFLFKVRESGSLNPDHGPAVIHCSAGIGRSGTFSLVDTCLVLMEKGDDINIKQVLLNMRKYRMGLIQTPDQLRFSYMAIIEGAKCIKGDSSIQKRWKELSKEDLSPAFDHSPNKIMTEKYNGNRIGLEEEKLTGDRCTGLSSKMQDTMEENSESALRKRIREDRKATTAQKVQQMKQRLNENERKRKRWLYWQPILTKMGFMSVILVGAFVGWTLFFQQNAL

CC1(N)CCN(c2nc(-c3ccc4cc(Br)ccc4c3)cs2)CC1
active: inhibition [1] | Activity (KYSE-520 cell line) | inhibition (Homo sapiens) | inhibition [4] | Activity (NCI-H1838) | inhibition [6] | Activity (NCI-H1975) | inhibition [7] | Activity (MOLM-13) | Activity (MOLT-4) | inhibition [8] | Activity (MDA-MB-468) | Activity (NCI-H661)
13.3 h: half-life [5]
inactive: Activity (SF-268)
27.5 µM: IC50 [3]
> 100 µM: IC50 [2]
